Experimental data collected from several papers.
Lines come from different studies, so protocols differ.
Target: Mitogen-activated protein kinase 8 (MAPK8, Homo sapiens, UniProt P45983)

The inhibition of `COc1cc(-c2cc(-c3ccc(N4CCNCC4)cc3)cnc2C)cc(OC)c1OC` is reported as 0% (enzyme activity, inhibitor; 0.1 µM).
The inhibition of `CNCc1ccc(-c2cc(-c3nc(-c4ccc(S(=O)(=O)C(C)C)cc4)cnc3N)on2)cc1` is reported as 8% (enzyme activity, inhibitor; 2 µM).
`COc1ccc2c(c1)O[C@H](c1ccc(OC)c(OC)c1)C[C@@H]2NC(=O)C1(c2ccc3c(c2)OC(F)(F)O3)CC1` has a remaining binding of 96% (cell-free assay, competition with immobilised ligand; 1 µM).
`Cc1ccc(C(=O)Nc2ccc(CN3CCN(C)CC3)c(C(F)(F)F)c2)cc1C#Cc1cnc2cccnn12` gave a remaining activity of 82% (enzyme activity, inhibitor; 23.5 nM).
The remaining activity of `Cc1cnc(NC2CCOCC2)nc1-n1cnc(C(=O)NC(CN)c2cc(F)cc(Cl)c2)c1` (stereo not drawn) is reported as 56% (enzyme activity, inhibitor, radiometric; 1 µM).
`COc1cc2ncnc(Nc3ccc(Oc4ccccc4)cc3C)c2cc1OC` gave an inhibition of 1% (enzyme activity, inhibitor; 1 µM).
For `N#Cc1c(NC(=O)c2cccc3ccccc23)sc2c1CCCC2`, the remaining signal was 87.3% (cell-free assay; 0.5 µM).
`COc1cc(/C=C/C(=O)CC(=O)/C=C/c2ccc(O)c(OC)c2)ccc1O` has an activity vs control of 99% (enzyme activity, inhibitor; 1 µM).
With `N#CC1c2c([nH]c3c(Cl)c(Cl)ccc23)C(=O)NC12CCCCC2` (racemic) the ΔTm was 1.8 °C (thermal stability, DSF; 10 µM).
`CN1CC(Oc2cnc(C#N)cc2-c2ccn3nc(NC(=O)C4CC4)cc3c2)C1` gave an inhibition of -4% (enzyme activity, inhibitor; 1 µM).
With `COc1cc(Cl)c(C(=O)N[C@@H](CN[C@H]2CC[C@@H](N)CC2)Cc2ccc(C#N)cc2)cc1-c1ccc(CN[C@H](C)c2ccc(C)cc2)o1` the remaining activity was 100% (enzyme activity, inhibitor; 1 µM).
The remaining signal of `COc1cc2c(N3CCN(C(=O)Nc4ccc(OC(C)C)cc4)CC3)ncnc2cc1OCCCN1CCCCC1` is reported as 105% (cell-free assay; 0.5 µM).
For `CN(c1ccnc(CNc2nc(Nc3ccc4c(c3)CC(=O)N4)ncc2C(F)(F)F)n1)S(C)(=O)=O`, the remaining binding was 65% (cell-free assay, competition with immobilised ligand; 1 µM).
With `Cn1c2c(c3ccc(Cl)c(Cl)c31)C(C#N)C1(CCCC1)NC2=O` (stereo not drawn) the ΔTm was 0.6 °C (thermal stability, DSF; 10 µM).
`CN(C)C1CCN(CC#Cc2nn(C3CCCC3)c3nc(NCc4ccccc4)ncc23)C1` (stereo not drawn) gave an inhibition of 5% (enzyme activity, inhibitor, FRET; 1 µM).
For `Nc1ncnc2occ(-c3ccc(NC(=O)Nc4cc(C(F)(F)F)ccc4F)cc3)c12`, the remaining signal was 11% (cell-free assay, inhibitor; 20 µM).
`CC(C)(O)c1cncc(-c2nc3ccc(F)cc3n2C2CC2)c1` has a remaining binding of 100% (cell-free assay, competition with immobilised ligand; 1 µM).
With `CC(C)(C)c1nc2c(s1)c1nc(N)ncc1c1ccc(NS(=O)(=O)c3c(F)cccc3F)c(F)c12` the remaining activity was 75% (enzyme activity, inhibitor, radiometric; 1 µM).
The remaining activity of `COc1cc(Nc2cnc(C#N)c(O[C@H](C)CN(C)C)n2)ncc1-c1cnn(C)c1` is reported as 93% (enzyme activity, inhibitor, radiometric; 10 µM).
`Cc1sc(C(=O)NC2COC2)cc1-n1cc(NC(=O)Nc2c(F)cccc2Cl)cn1` gave a remaining activity of 76.3% (enzyme activity, inhibitor; 10 µM).
With `FC(F)(F)Oc1cccc(-c2cnc3ccc(-c4ccncc4)nn23)c1` the activity vs control was 91% (enzyme activity, inhibitor, radiometric; 1 µM).
`C[C@@H]1CN(c2cc(-c3nn(C)c4ccc(OC5(C)CC5)cc34)ncn2)C[C@H](C)O1` has a remaining binding of 82% (cell-free assay, competition with immobilised ligand; 1 µM).
`Cn1c2c(Cl)c(Cl)ccc2c2cn[nH]c(=O)c21` gave a ΔTm of -0.3 °C (thermal stability, DSF; 10 µM).
With `Nc1nc(NC2CCCCC2)sc1C(=O)c1ccccc1` the remaining activity was 60% (enzyme activity, inhibitor; 10 µM).
For `Cn1c(=O)n(-c2ccc(C(C)(C)C#N)cc2)c2c3cc(-c4cnc5ccccc5c4)ccc3ncc21`, the remaining activity was 105% (enzyme activity, inhibitor; 10 µM).
The remaining activity of `N#CC(c1ccnc(NCCc2cccnc2)n1)c1nc2ccccc2s1` (stereo not drawn) is reported as 87.6% (enzyme activity, inhibitor; 0.5 µM).
With `CCOCCn1cc(C(=O)Nc2ccc(-n3nc(-c4cccnc4)cc3C(F)(F)F)cn2)ccc1=O` the remaining binding was 72% (cell-free assay, competition with immobilised ligand; 1 µM).
`O=C1NC(=O)c2cc(Nc3ccc(F)cc3)c(Nc3ccc(F)cc3)cc21` has a remaining signal of 91.4% (cell-free assay; 0.5 µM).
For `CCCOc1ccc([C@@H]2[C@@H](C(=O)O)[C@H](c3ccc4c(c3)OCO4)CN2CC(=O)Nc2c(CC)cccc2CC)cc1`, the remaining binding was 87% (cell-free assay, competition with immobilised ligand; 1 µM).
For `CSc1nc(C)c(-c2ccnc(Nc3ccc(N4CCOCC4)cc3)c2)[nH]1`, the inhibition was 88.6% (enzyme activity, inhibitor; 10 µM).
With `CN([C@@H]1CCc2c(CC(=O)O)c3ccccc3n2C1)S(=O)(=O)c1ccc(F)cc1` the remaining binding was 77% (cell-free assay, competition with immobilised ligand; 1 µM).
The inhibition of `CCCS(=O)(=O)Nc1ccc(F)c(C(=O)c2c[nH]c3ncc(-c4ccc(Cl)cc4)cc23)c1F` is reported as under 10% (enzyme activity, inhibitor; 1 µM).
`CCN1CCC2(CC1)NC(=O)c1c(c3ccc(Cl)c(Cl)c3n1C)C2C#N` (racemic) has a ΔTm of 0.6 °C (thermal stability, DSF; 10 µM).
With `O=C(Nc1cnn(-c2csc(C(=O)NC3COC3)c2)c1)Nc1c(F)cccc1Cl` the remaining activity was 49.1% (enzyme activity, inhibitor; 5 µM).
The remaining binding of `CC1=C(C#N)[C@@H](c2ccc3[nH]nc(C)c3c2)C(C#N)=C(c2ccc(Cl)cc2)N1` is reported as 65.2% (cell-free assay, competition with immobilised ligand; 1 µM).
`CC1(C)NC(=O)c2[nH]c3c(Cl)c(Cl)ccc3c2C1C#N` (stereo not drawn) has a ΔTm of 0.8 °C (thermal stability, DSF; 10 µM).
